The values below come from paper PMC4959095 (The Journal of Pharmacology and Experimental Therapeutics, 2016).

A short description of series [1]: intravenous pharmacokinetics in rats. Format: in vivo. The conditions noted are these: male, Wistar Hannover, rat, plasma, 0.1 mg/kg. Summed up: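 Jugular vein-cannulated male Wistar Hannover rats (250–300 g; n = 3) got a single i.v. bolus at 1 ml/kg. The native peptide was in 10% propylene glycol/90% 20 mM sodium phosphate, pH 7.4; the analog in 10% SEDDs/90% 20 mM phosphate, pH 5. Serial cannula blood was drawn predose and at 0.033–24 hours. Plasma standard curve ran 0.1–250 ng/ml with 1/x2 linear regression.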

The next series concerns the target V1a receptor (Homo sapiens, UniProt P37288). As to the kind of experiment: V1a receptor functional agonist assay. Format: cell-based.
Series [2] is described as follows: subcutaneous nondepot pharmacokinetics in mice. The format is in vivo, mouse. Summed up: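 Male C57BL/6J mice (n = 3 per dose) got a single nondepot s.c. injection.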
Series [3] is described as follows: subcutaneous depot pharmacokinetics in mice. The format is in vivo, mouse. Summed up: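 Male C57BL/6J mice (n = 2) got a single s.c. injection (100 µl) in a lipid-based gel depot designed for sustained release over at least 48 hours. Retro-orbital blood was drawn at 0.5, 1, 2, 4, 6 and 24 hours. Plasma standard curves were 0.5–1000 ng/ml (analog) and 0.5–500 ng/ml (native peptide), 1/x2 regression. Free concentrations were derived with fu,p.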

A further series deals with T1, hOTR (oxytocin receptor) (Homo sapiens, UniProt P30559).
T1 sequence (P30559 1-389): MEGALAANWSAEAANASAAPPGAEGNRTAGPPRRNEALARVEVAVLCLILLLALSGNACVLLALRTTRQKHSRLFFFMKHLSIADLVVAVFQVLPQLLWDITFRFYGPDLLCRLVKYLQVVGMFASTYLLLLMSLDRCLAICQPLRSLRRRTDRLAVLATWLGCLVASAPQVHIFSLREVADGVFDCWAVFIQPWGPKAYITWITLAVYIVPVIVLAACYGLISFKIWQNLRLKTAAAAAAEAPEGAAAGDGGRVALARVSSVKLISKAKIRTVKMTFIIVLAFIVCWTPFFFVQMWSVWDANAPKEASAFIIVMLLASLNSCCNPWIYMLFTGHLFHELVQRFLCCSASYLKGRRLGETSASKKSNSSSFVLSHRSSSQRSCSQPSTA
The format is cell-based. Particulars: calcium flux, normalized to control responses. (In general: A change in cytosolic calcium serves as a functional read-out for many receptors and channels.)

Setting [4] is: mice, s.c. 1 mg/kg, nondepot formulation.
[5] abbreviates: male, C57BL/6J, mouse, plasma, sc, 20 mg/kg.

Chain of V1a receptor (P37288 whole entry): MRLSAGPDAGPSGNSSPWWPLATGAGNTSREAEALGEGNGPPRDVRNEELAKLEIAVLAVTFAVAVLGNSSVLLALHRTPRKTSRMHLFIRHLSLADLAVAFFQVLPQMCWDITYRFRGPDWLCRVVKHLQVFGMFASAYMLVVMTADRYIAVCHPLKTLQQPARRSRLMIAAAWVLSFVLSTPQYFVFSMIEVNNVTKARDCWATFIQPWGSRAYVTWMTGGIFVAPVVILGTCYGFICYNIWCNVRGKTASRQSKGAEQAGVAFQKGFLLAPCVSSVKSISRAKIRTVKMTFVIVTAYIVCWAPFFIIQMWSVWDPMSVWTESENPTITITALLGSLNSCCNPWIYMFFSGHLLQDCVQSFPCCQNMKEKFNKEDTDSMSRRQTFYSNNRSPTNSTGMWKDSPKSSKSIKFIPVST

The clearance is a measure of how efficiently the substance is removed, as volume per time. In general, half-life refers to the time needed for the level to fall by half in the phase considered. What is called Cmax is the highest concentration seen after dosing. In series [1], `CC[C@H](C)[C@@H]1NC(=O)[C@H](Cc2ccc(O)cc2)NC(=O)[C@@H](N)CSSC[C@@H](C(=O)N2CCC[C@H]2C(=O)N[C@@H](CC(C)C)C(=O)NCC(N)=O)NC(=O)[C@H](CC(N)=O)NC(=O)[C@H](CCC(N)=O)NC1=O` [OT, Oxytocin] returned a clearance of 17.1 mL/min/kg. The half-life was 7.2 min in series [1] and 7.3 h in series [3] (setting [5]). The V1a % agonist on V1a receptor is listed as 94 (n = 70) %. Further, the Cmax in series [2] (male, C57BL/6J, mouse, plasma, sc, 1 mg/kg) came out at 216 nM; in series [3] (setting [5]) it was 65.4 nM. Further, the “free Cmax” value is listed as 191 nM in series [2] (setting [4]) and 58.2 nM in series [3] (mice, s.c. 20 mg/kg, depot formulation). For the same compound, the “time of Cmax postdose” value in series [2] (setting [4]) came out at 0.25 h. Also, on hOTR (oxytocin receptor), the OTR % agonist is reported as 100 (n = 70) %.
